# Bioassay records from PubChem.
# Sampled rows, rich in hits. Any-hit rate of the full collection: about 9.3%.
# tolC growth inh: growth inhibitors of E. coli tolC mutant, primary screen, strain BW25113 ΔtolC::kan, 384-well; 65,000 compounds, 2.2% hits; OD615; growth inhibition, % at 10 µM (by protocol);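 active = growth inhibition at or above a cutoff equal to the mean over every tested compound plus 3 SD, cut at about 60% in these data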;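 note: growth measured after 20 h incubation at 37 °C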
#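 Doses: one dose of 10 µM final / Material: E. coli BW25113 ΔtolC::kan, tolC deletion mutant strain / Buffer or medium: LB with kanamycin 50 µg/mL / Evaluation: percent growth inhibition / Detection: optical density read at 615 nm / Incubation: 37 °C, 20 h exposure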
# E coli WT exp: growth inhibitors of wild-type E. coli, primary screen, strain BW25113, expanded library, OD600; OD600 absorbance; growth inhibition, % at 100 µM; 98,000 compounds, 0.15% hits;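 active = growth inhibition above about 50% at one test dose, limit read from the data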;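 note: growth measured after 20 h incubation at 37 °C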
# PostGolgi ctrl: growth inhibition of yeast control strain, primary screen, counter-screen for post-Golgi transport modulator project; inhibition, % at 10 µM; efflux-deficient yeast background strain, growth absorbance A615, 16 h; 98,000 compounds, 5% hits; AID 738, 2007
# DAT uptake mod: changed hDAT dopamine uptake under cocaine IC80, either direction, primary screen, cocaine antagonist project, cell-based, LLC-PK1 hDAT, [14C]-dopamine uptake, MLSMR. Sodium-dependent dopamine transporter (Homo sapiens), Q01959. LLC-PK1 hDAT cells, [14C]-dopamine uptake with cocaine IC80; actives deviate in either direction. B-score at 10 µM. 110,000 compounds, 1.3% hits;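 active = Z score or B-score, a plate-position-corrected score, falls beyond the plate's 99.7% confidence bounds, in either direction; inactive = both scores lie inside the 99.7% bounds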;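 note: scored against the spread of the other compound wells on the same plate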
# D1 mod: D1 CRE-luciferase signal change, two-sided – cell-based, HEK293 D1, dopamine EC30, D1 allosteric modulator project, primary screen; AID 641, 2007; 58,000 compounds, 5.9% hits; B-score at 10 µM; dopamine EC30 potentiation; actives deviate in either direction;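 active = luminescence count or its row- and column-corrected plate score outside the 99.7% band of the plate's sample wells, on either side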
# Target sequence (P21728 whole entry, looked up): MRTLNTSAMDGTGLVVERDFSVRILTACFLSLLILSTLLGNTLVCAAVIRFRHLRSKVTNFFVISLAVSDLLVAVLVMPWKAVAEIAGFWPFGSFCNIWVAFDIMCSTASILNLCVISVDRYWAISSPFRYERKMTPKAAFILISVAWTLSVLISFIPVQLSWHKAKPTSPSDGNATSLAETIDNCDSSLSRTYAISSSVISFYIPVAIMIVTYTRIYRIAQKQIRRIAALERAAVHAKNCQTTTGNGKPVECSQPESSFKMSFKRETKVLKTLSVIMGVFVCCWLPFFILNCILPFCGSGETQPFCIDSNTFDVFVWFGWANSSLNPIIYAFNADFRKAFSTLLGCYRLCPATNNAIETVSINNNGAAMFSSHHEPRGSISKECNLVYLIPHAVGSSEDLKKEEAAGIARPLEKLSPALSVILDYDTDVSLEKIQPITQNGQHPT
# PostGolgi yeast: phenotypic screen on post-Golgi transport, primary screen | post-Golgi transport phenotypic cell assay | inhibition, % at 10 µM | 98,000 compounds, 0.9% hits;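 note: yeast cells grown in 1536-well plates; yeast grown about 18 h at 30C before absorbance read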
# * = called active by the depositor; x = no result shown. Cut-off read from the data, not from the text of the source, unless noted: active = inhibition above about 30%; inactive = the rest.
SMILES,tolC growth inh,E coli WT exp,PostGolgi ctrl,DAT uptake mod,D1 mod,PostGolgi yeast
Cc1cccc(N2CCN(C(c3cccs3)c3nnnn3C(C)(C)C)CC2)c1C (stereo not drawn),36,-16,40*,0.14,x,12
O=C(O)C1=C[C@H](c2ccc(Br)cc2)C[C@H](OCc2ccc(CO)cc2)O1,x,x,x,-0.24,x,x
COc1ccc(-n2c(SCC(=O)Nc3ccc4c(c3)OCO4)nc3ccccc3c2=O)cc1,17,-14,54*,0.71,0.97,-3
N=c1c2c(-c3ccccc3)c(-c3ccccc3)n(Cc3ccco3)c2ncn1Cc1ccco1,64*,18,48*,0.27,-2.7,91*
O=C(NCc1cccnc1)[C@@H]1CC=C[C@@H]2CCN(Cc3ccccc3)C(=O)[C@@H]21,x,x,x,0.097,x,x
O=C(Nc1ncc(Cc2cccc(Cl)c2)s1)c1cccs1,x,-17,47*,-0.05,x,1
CC(C)CC(c1nnnn1C(C)C)N1CCN(c2ccccc2)CC1 (stereo not drawn),x,-2,61*,0.26,x,-7
Cc1ccc(C(=O)CN(C(=O)c2ccc(Cl)c(Cl)c2)N2C(=O)C3C4C=CC(C4)C3C2=O)cc1 (stereo not drawn),x,-15,29,1.1,x,27
CCOc1cccc(C(=O)NC(=S)Nc2ccc(N3CCCC3)cc2)c1,x,-6,7,0.76*,x,-11
COC(=O)C1=C(C)NC(C)=C(C(=O)OC)C1c1cn(-c2ccccc2)nc1-c1ccco1,52,-5,69*,-0.1,0.68,25
CNC(=O)Nc1cccc(C(F)(F)F)c1,-7,9,15,0.56,-0.94,10
COC(=O)C(NC=O)C(O)(Cc1ccccc1)C(F)(F)F (stereo not drawn),-9,-2,10,0.12,x,1
COc1ccc(CNC(=O)c2c(C)oc3c2C(=O)c2ccccc2C3=O)cc1,x,x,x,0.052,x,x
CCn1c(SCC(=O)c2cc(OC)ccc2OC)nc2c1c(=O)n(C)c(=O)n2C,-9,x,x,x,4.9*,x
Cc1c(C(=O)NCc2cccnc2)sc2nc(-c3ccccc3)cn12,14,x,x,x,0.02,x
CC(C)[C@@H](C(=O)N1CCN(C(=O)OC(C)(C)C)CC1)n1cc(CCO)nn1,x,x,x,-0.6,x,x
CSc1nnc2n(Cc3ccccc3)c(=O)c3c4c(sc3n12)COC(C(C)C)C4 (stereo not drawn),x,-6,26,x,x,-1
COc1cccc(C(=O)Nc2ccc(NC(=O)C(C)(C)C)cn2)c1,-8,9,-2,-0.18,-6.3*,-1
CCOc1c(OC(C)=O)ccc(/C=C/c2ccc3cccc(OC(C)=O)c3n2)c1[N+](=O)[O-],x,-3,7,x,x,9
O=C(Nc1ccccc1C(=O)N1CCOCC1)c1noc2c1CCCC2,-31,9,28,3*,0.21,-22
COC(C[C@H]1O[C@H]1C(=O)COCc1ccccc1)OC,x,x,x,1.1,x,x
C/C(=N\Nc1cc(Cl)nc(C)n1)c1ccc(C)cc1,x,x,x,0.0037,x,x
COc1ccc(-c2cc3nc4n(c(=O)c3s2)CCOC4)cc1,1,x,x,x,x,x
Cc1cc2oc(=O)cc(CN3CCN(Cc4ccccc4)CC3)c2cc1Cl,13,-2,20,0.53,-0.89,13
CCn1cc([N+](=O)[O-])c(C(=O)N2N=C3/C(=C/c4cccs4)CCCC3C2c2cccs2)n1 (stereo not drawn),x,x,x,1.3,x,x
SMILES,tolC growth inh,E coli WT exp,PostGolgi ctrl,DAT uptake mod,D1 mod,PostGolgi yeast
CCCc1[nH][nH]c(=O)c1C(c1cccc(Cl)c1)C(C#N)C#N (stereo not drawn),16,1,14,-9.4*,x,0
CC(C)(C)c1ccc(OCCON2C(=O)CCC2=O)c(Cl)c1,x,-7,33*,0.29,x,-2
CCOC(=O)c1sc(C)c(C(=O)NC2CCCCC2)c1N,x,-3,8,-2.7*,x,14
CC1=C(C(=O)OCc2ccccc2)C(c2ccccc2OS(=O)(=O)c2ccc([N+](=O)[O-])cc2)NC(=O)N1CCCC(=O)O (stereo not drawn),x,x,x,2.8*,x,x
O=C(CC1(O)C(=O)Nc2ccc(Br)cc21)c1ccc2c(c1)OCO2 (stereo not drawn),9,12,16,-0.61,-0.77,-5
Cc1cc(-c2ccccc2)n(-c2ccc(C(=O)N3CCN(c4ncccn4)CC3)cc2)n1,11,-3,61*,2.5*,x,-3
CCN(CC)C(=O)c1sc(NC(=O)c2ccc3c(c2)OCO3)c(C#N)c1C,x,4,6,-0.015,x,-2
O=C(Nc1nnc(-c2ccc3c(c2)CCCC3)o1)c1ccccc1,x,25,11,-0.08,x,100*
O=c1ccsn1Cc1ccccc1,100*,100*,-2,0.061,-0.0032,0
Cc1csc(NC(=O)c2cccc(Cn3nc(C)c(Br)c3C)c2)n1,73*,-1,15,1.9,-0.46,8
COc1ccc(OC)c(Nc2nc(-c3sc(C)nc3C)cs2)c1,7,-14,48*,x,0.56,0
CCCCNc1cc(C)nc(NCc2ccccc2)n1,77*,59*,9,0.85,-4.4,-2
CCOc1ccc(C(O)C(CN2CCOCC2)c2ccccc2)cc1 (stereo not drawn),x,-1,37*,-1.1,x,13
CC1(c2ccc(Cl)cc2)NC(=O)N(CC(=O)N2CCCC2)C1=O (stereo not drawn),2,14,-2,-0.29,0.91,-5
CCC(c1nnnn1Cc1cccs1)N1CCN(c2nc3ccccc3s2)CC1 (stereo not drawn),19,-9,32*,0.16,-0.47,10
CCOC(=O)C1CCN(C(=O)CSC2=NCCS2)CC1,-11,0,5,0.39,-0.021,-3
Cc1ccc(-c2csc(N(C)C(=O)c3c(C)nn(-c4ccccc4)c3Cl)n2)cc1,x,-12,2,0.66,x,13
CCOc1ccc2nc(SCC#N)c(C#N)cc2c1,-33,-3,-1,0.51,-0.0021,0
O=S(=O)(NCCSc1nnc(-c2ccco2)n1-c1ccccc1)c1ccccc1,12,-5,2,-0.014,11*,11
Cn1ncc(C#N)c1/N=C/N(Cc1ccccc1)Cc1ccccc1,99*,-4,35*,1.2,-0.00043,2
CN1[C@@H]2CC[C@H]1CC(OC(=O)C(CO)c1ccccc1)C2 (stereo partly drawn),x,x,x,0.71,x,x
O=C(CSC1=NCCN1)C1COc2ccccc2O1 (stereo not drawn),-10,8,-1,0.056,-0.35,2
CCCCOc1ccccc1Cn1c(=O)oc2ccc(C)cc21,70*,-1,18,0.34,-0.15,4
CCC(C(=O)NCc1ccco1)N(C(=O)CNS(=O)(=O)c1ccccc1)C1CCCCC1 (stereo not drawn),x,9,10,4.5*,x,21
O=C(CN1CCN(c2ncc(C(F)(F)F)cc2Cl)CC1)NCCNc1ncc(C(F)(F)F)cc1Cl,x,5,85*,-0.58,x,-2
